Data on 37 variants can be found in the RNAGym collection of RNA variant scans (doi:10.1126/science.aae0568).

Sequences and labels used below:
B1: tRNA (parent)
chain: GUUCCGUUGGCGUAAUGGUAACGCGUCUCCCUCCUAAGGAGAAGACUGCGGGUUCGAGUCCCGUACGGAACG

Variants at the floor of the assay were thinned out. A value given as a limit tells only on which side of the number the result lay.

This data set covers variants of B1. In words: yeast fitness relative to wild type (ratio to wild type); higher = fitter; tRNA-Arg(CCU), competitive growth, 37 C, YPD. The essentials:
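Start and end populations of a pooled competition were compared by 100-nucleotide paired-end sequencing of gene amplicons. The Saccharomyces cerevisiae strains carried tRNA-Arg(CCU) gene variants at the native genomic locus, synthesised with a 3% per-site mutation rate at 69 sites, and competed in YPD at 37°C for 24 hours in six parallel replicates. Darwinian fitness relative to wild type was based on the change in genotype frequencies. Genotypes required ≥ 100 starting reads, and estimates < 0.5 were set to 0.5.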
In the case of GUUCCGUUGGCGUAAUGGUAGCGCGUCUCCCUCCUGACGAGAAGACUGCGGGUUCGAGUCCGGUACGGAACG [A21G A36G G38C C62G], the yeast fitness was at most 0.5. Consider GUUCCGUUGGCGUAAUGGUAGCGCGUCUCCCUCCUAAGGAGAAGGCUGCGGGUUCGAGUCCCGUCCGGAACG [A21G A45G A65C], for which the yeast fitness was determined as 0.977.

In the case of GUUCCGUUGGCGUAAUGGUACCGCGUCACCCUCCUAAGGUGAAGACUGCGGGUUCGAGUCCGGUAGGGAACG [A21C U28A A40U C62G C66G], the yeast fitness is at most 0.5. The value for GUUCCGUUGGCGUAAUGGUACCGCGUCUCCCUCCUAAGGAGAAGACUGCGGGUUCGAGUCCCGGACGGGACG [A21C U64G A69G] was 0.504; that for GUUCCGUUGGCGUAAUGGUAGCGCGUCUCCCUCCUAAGGAGAAGGCUGCGGGUUCGAGUCCCGUACGGAACG [A21G A45G] was 0.91; that for GUUCCGUUGGCGUAAUGGUAGCGCGUCUCCCUCCUAAGGAGAAGCCUGCGGGUUCGAGUCCCGUACGGAACG [A21G A45C] was 0.89.

As to GUUCCGUUGGCGUAAUGGUACCGCGUCUCCCACCUAAGGAGAAGAAUGCGGGUUCGAGUCCCGUACGGAACG [A21C U32A C46A], the yeast fitness came to 0.744. The value for GUUCCGUUGGCGUAAUGGUACCGCGUCUCCCCCCUAAGGAGAAGAGUGGGGGUUCGAGUCCCGUACGGAACG [A21C U32C C46G C49G] was 0.529; that for GUUCCGUUGGCGUAAUGGUACCGCGUCUCCCUCCUAAGGAGAAGACAGCGGGUUCGAGUUCCGUACCGUACG [A21C U47A C60U G67C A69U] was 0.574. The value for GUUCCGUUGGCGUAAUGGUACCGCGUCUCCCUCCUAAGGAGAAGACAGCGGGUUCGAGUCCCGUACGGAACG [A21C U47A] was 0.85; that for GUUCCGUUGGCGUAAUGGUAGCGCGUCUCCCUCCUAAGGAGAAGACUGCGGGUUCGAGUCCCGUACGGAACG [A21G] was 1. For the variant GUUCCGUUGGCGUAAUGGUACCGCGUCUCCCUCCUAAGGAGAAGACUGCGGGGUCGAGUCCUGUACGCAACG [A21C U53G C62U G68C], the yeast fitness is at most 0.5.

As to GUUCCGUUGGCGUAAUGGUAGCGCGUCUCCCUCCUAAGGGGAAGACUGCGGGUUCGAGUCUCGUACGGAACG [A21G A40G C61U], the yeast fitness worked out at 0.654. GUUCCGUUGGCGUAAUGGUAGCGCGUCUCCCUCCUAAGGAGACGACUGCGGGUUCGAGUGCCGUACGGUACG [A21G A43C C60G A69U]: the yeast fitness was at most 0.5. Consider GUUCCGUUGGCGUAAUGGUAGCGCGUCUCCCUCCUAGGCAGAAGACUGCGGGUUCGAGUCCUGUACGGAACG [A21G A37G G39C C62U], for which the yeast fitness was at most 0.5. Turning to GUUCCGUUGGCGUAAUGGUAGCGCGUCUCCCUCCUAAGGAGACGACUGCGGGUUCGAGUGCCGUACGCAACG [A21G A43C C60G G68C], the yeast fitness is at most 0.5. For GUUCCGUUGGCGUAAUGGUAGCGCGUCUCCCUCCUGAGGAGAAGACUGCGAGUUCGAGUCCCGUACGGCACG [A21G A36G G51A A69C] the value was at most 0.5; for GUUCCGUUGGCGUAAUGGUAGCGCGUCUCCCUCCUAAGGAGCAGACUGCGGGUUCGAGUCCCGUACAGAACG [A21G A42C G67A], 0.662; for GUUCCGUUGGCGUAAUGGUAGCGCGUCUCCCUCCUAAGGAGAGGACUGCGGGUUCGAGUCCCGUACGGAACG [A21G A43G], 1.04.

For GUUCCGUUGGCGUAAUGGUAGCGCGUCUCCCUCCUAAGGAGACGACUGCGGGUUCGAGUCCCGUACGGAACG [A21G A43C], the yeast fitness stood at 0.966. For GUUCCGUUGGCGUAAUGGUAGCGCGUCUCCCUCCUAAGGAGUAGACUGCGGGUUCGAGUCCCGUACGGAACG [A21G A42U] the value was 0.839; for GUUCCGUUGGCGUAAUGGUAGCGCGUCUCCCUCCUAAGGAGCAGACUGCGGGUUCGAGUCCCGUACGGAACG [A21G A42C], 0.96; for GUUCCGUUGGCGUAAUGGUACCGCGUCUCCCUCCUAAGGAGAAGACUGCGGGUACGAGUCCCGUACGGAACG [A21C U54A], 0.552. Regarding GUUCCGUUGGCGUAAUGGUACCGCGUCUCCCUCCUAAGGAGAAGACUGCGGGUCCGAGUCCCGUACGGAACG [A21C U54C], the yeast fitness is 0.845.

As to GUUCCGUUGGCGUAAUGGUACCGCGUCUCCCCCCUAAGGAGAAGACUGCGGGUUCGAGUCCCGAACGGAACG [A21C U32C U64A], the yeast fitness is 0.664. On to GUUCCGUUGGCGUAAUGGUAGCGCGUCUCCCUCCUAAGGAGUAGACUGCGGGUUCGUGUCCUGUACGGAACG [A21G A42U A57U C62U], for which the yeast fitness is at most 0.5. Take GUUCCGUUGGCGUAAUGGUAGCGCGUCUCCCUCCUACGGAGAAGACUGCGGGUUCGAGUCCCGUUCGCAACG [A21G A37C A65U G68C]: the yeast fitness is at most 0.5.

For GUUCCGUUGGCGUAAUGGUAGCGCGUCUCCCUCCUAAGGAGCAGACUGCGGAUUCGAGUCCCGUACGGAACG [A21G A42C G52A], the yeast fitness is 0.637.

Consider GUUCCGUUGGCGUAAUGGUAGCGCGUCUCCCUCCUAAGGAGCAGACUGCGGGUUCGAGUCCCGUACGGAUCG [A21G A42C A70U], for which the yeast fitness stood at 0.761. For the variant GUUCCGUUGGCGUAAUGGUAGCGCGUCUCCCUCCUAAGGAGACGACUGCGGGUUCGAGUCCCGUACGGAUCG [A21G A43C A70U], the yeast fitness was found to be 0.712. For the variant GUUCCGUUGGCGUAAUGGUACCGCGUCACCCCCCUAAGGAGAAGACUGCGGGUUCGAGUCCCGUACGAAACG [A21C U28A U32C G68A], the yeast fitness was at most 0.5. GUUCCGUUGGCGUAAUGGUAGCGCGUCUCCCUCCUAAGGAGCAGACUGCGGGUUCGAGUCCCGUAAGGAACG [A21G A42C C66A]: the yeast fitness was at most 0.5. For GUUCCGUUGGCGUAAUGGUACCGCGUCACCCUCCUAAGGAGAAGACUGCGGGUUGGUGUCCCGUACAGAACG [A21C U28A C55G A57U G67A] the value was at most 0.5; for GUUCCGUUGGCGUAAUGGUAGCGCGUCUCCCUCCUUAGGAGAAGACUGAGGGUUCGAGUCCCGUACGGAACG [A21G A36U C49A], at most 0.5. The value for GUUCCGUUGGCGUAAUGGUACCGCGUCUCCCACCUAAGGAGAAGAAUGCGGGUUCGAGUCCCGACCGGAACG [A21C U32A C46A U64A A65C] was at most 0.5. The value for GUUCCGUUGGCGUAAUGGUACCGCGUCUCCCUCCCAAGGAGAAGACUGCGGGUUCGAGUCCCGUGCGGAACG [A21C U35C A65G] was 0.583; that for GUUCCGUUGGCGUAAUGGUAGCGCGUCUCCCUCCUAAGGGGAAGACUGCGGGUUCGAGUCCCGUACGGAUCG [A21G A40G A70U] was 0.609.
